# In article PMC3575599 (Cell reports, 2013):
# Entries after “also recorded” stand apart in the source; their conditions may differ.
# Assays:
# mefs = experiment: Proliferation of mefs with dox-inducible Chd5 or PHD-mutants; assay type: cell-based, mouse; settings: for effect on mef proliferation: dox-induced (0.2 μg/ml dox) vs untreated
# How it was run: (§1)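 Mouse Chd5 (wild-type or PHD point mutants) is introduced by retrovirus in a dox-inducible vector, with SK-N-AS cells stably expressing rtTA. Mefs are seeded at 5 × 10^4 cells per 6 cm dish and SK-N-AS at 2.5 × 10^4 cells. Cells grow in DMEM with 100 μg/ml hygromycin B and 0.5 μg/ml puromycin, ±0.2 μg/ml dox. Cells are counted over days in triplicate (Coulter counter or crystal violet); mean ± S.D., two-tailed t-test.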
# [1] = test system: Chd5 target gene expression; experiment: qRT-PCR of Chd5 target genes in mefs; assay type: cell-based, mouse; settings: qRT-PCR normalized with actin, with (+) vs without (−) dox
# H3K4me0 peptide = experiment: Peptide pull-down with recombinant wild-type and mutant PHDs or individual PHDs; assay type: binding; settings: biotinylated histone peptides; recombinant PHDs of Chd5
# H3 peptide = assay type: binding; settings: nuclear extracts from mefs; anti-Flag immunoblot
# SK-N-AS cells [2] = experiment: Proliferation of SK-N-AS cells with dox-inducible Chd5 or PHD-mutants; assay type: cell-based, human; settings: for reduction of SK-N-AS proliferation: dox-induced; for effect on SK-N-AS proliferation: dox-induced (0.2 μg/ml dox) vs untreated
# How it was run: as §1
# SK-N-AS cells [3] = experiment: Differentiation of SK-N-AS cells; assay type: cell-based, human; settings: for cell morphology / differentiation: SK-N-AS, dox-inducible expression; for MAP2 expression: immunofluorescence, neuronal marker MAP2
# unmodified H3 = assay type: binding; settings: purified Chd5-PHDs or nuclear lysates expressing Flag-tagged Chd5; unmodified H3 peptides
# SK-N-AS cells [4] = experiment: Tumor growth of SK-N-AS cells injected subcutaneously into athymic nude mice; assay type: in vivo, human; settings: SK-N-AS cells s.c., dox-diet
# How it was run: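 SK-N-AS cells carry rtTA plus dox-inducible vector, wild-type or PHD-mutant Chd5. 1.6 × 10^6 cells mixed with Matrigel are injected s.c. into irradiated athymic nude mice. One cohort gets normal diet; the other gets dox diet from two days before injection onward. A blinded observer measures tumours. Read-outs are fold increase in tumour volume over 17 days (mean ± S.E.M.) and percentage change, dox-treated versus untreated.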
# [5] = test system: recombinant tandem PHDs of Chd5; experiment: Biotinylated histone peptide pull-down with recombinant Chd5 PHDs; assay type: binding, mouse; settings: biotinylated histone peptides; in vitro pull-down
# chromatin = experiment: Chromatin fractions from cells expressing Flag-tagged Chd5; assay type: cell-based
Molecule,effect on mef proliferation (mefs),effect on Chd5 target gene expression in mefs [1],binding to H3K4me0 peptide (pull-down) (H3K4me0 peptide),cell morphology / differentiation (SK-N-AS cells [3]),also measured
"C[C@H]1c2cccc(O)c2C(=O)C2=C(O)[C@]3(O)C(=O)C(C(N)=O)=C(O)[C@@H](N(C)C)[C@@H]3[C@@H](O)[C@@H]21 [doxycycline, reference compound]",no significant effect,,,,
C432W: Chd5 mutant compromised for H3 binding,defective in their ability to inhibit proliferation,not able to inhibit expression of Chd5-bound loci,,,
"D346A/D434A: Chd5 double mutant, PHD1-D346A and PHD2-D434A",fail to do so,fail to do so,,,
D346A: Chd5-PHD1 single amino acid mutant; H3-binding-competent,inhibited proliferation to an extent comparable to that of wild-type Chd5; also recorded: inhibit proliferation,repress target gene expression; also recorded: inhibit expression of several Chd5-bound genes,binds the H3K4me0 peptide,intermediate differentiation phenotype,"pull-down by H3 peptide of Flag-tagged Chd5 (H3 peptide): are pulled down by H3 peptide; effect on mef proliferation (mefs; listed as Chd5-PHD1-D346A): inhibits cellular proliferation; reduction of SK-N-AS proliferation (SK-N-AS cells [2]): about 17%; effect on SK-N-AS proliferation (SK-N-AS cells [2]): inhibited proliferation; effect on SK-N-AS proliferation (SK-N-AS cells [2]; listed as Chd5-PHD1-D346A): inhibits cellular proliferation; cell morphology / differentiation (SK-N-AS cells [3]; listed as Chd5-D346A): partially-differentiated morphology; relative efficiency of H3 binding (unmodified H3): bind H3 more efficiently than PHD1-D361A, PHD2-D434A, and PHD2-D415A"
D361A: Chd5-PHD1 single amino acid mutant compromised for H3 binding,defective in their ability to inhibit proliferation,fail to do so; also recorded: not able to inhibit expression of Chd5-bound loci,compromised binding,classic stem-like neuroblastoma morphology with proliferative foci,effect on mef proliferation (mefs; listed as Chd5-PHD1-D361A): fail to do so; effect on SK-N-AS proliferation (SK-N-AS cells [2]): no such effects are observed; MAP2 expression (SK-N-AS cells [3]): lower expression; effect on tumor growth (SK-N-AS cells [4]): failed to reduce tumor growth
D415A: Chd5 mutant compromised for H3 binding,defective in their ability to inhibit proliferation,,,,
D434A: Chd5-PHD2 single amino acid mutant compromised for H3 binding,defective in their ability to inhibit proliferation,fail to do so; also recorded: not able to inhibit expression of Chd5-bound loci,compromised binding,classic stem-like neuroblastoma morphology with proliferative foci,effect on mef proliferation (mefs; listed as Chd5-PHD2-D434A): fail to do so; MAP2 expression (SK-N-AS cells [3]): lower expression; effect on tumor growth (SK-N-AS cells [4]): failed to reduce tumor growth
G355A: Chd5 mutant compromised for H3 binding,defective in their ability to inhibit proliferation,not able to inhibit expression of Chd5-bound loci,,,
"PHD1: individual PHD of Chd5, PHD1 (345–403) (QDYCEVCQQGGEIILCDTCPRAYHLVCLDPELEKAPEGKWSCPHCEKEGIQWEPKDDDE; PHD1; UniProt A2A8L1 345-403, looked up, fragment)",,,same binding preference for H3K4me0,,
"PHD2: individual PHD of Chd5, PHD2 (408–465) (GGCEEEEDDHMEFCRVCKDGGELLCCDACPSSYHLHCLNPPLPEIPNGEWLCPRCTCP; PHD2; UniProt A2A8L1 408-465, looked up, fragment)",,,same binding preference for H3K4me0; also recorded: highest affinity,,
W384A: H3-binding-competent Chd5-PHD mutant,inhibited proliferation to an extent comparable to that of wild-type Chd5; also recorded: inhibit proliferation,inhibit expression of several Chd5-bound genes,,,
unmodified H3 (1–21) peptide: biotinylated histone H3 (1–21) peptide,,,,,binding to recombinant tandem PHDs of Chd5 (pull-down) [5]: bind
wild-type Chd5: full-length mouse Chd5 (chromodomain helicase DNA-binding protein 5),inhibited proliferation; also recorded: inhibits cellular proliferation,repress target gene expression,,flat epithelial-like morphology; also recorded: differentiated cellular morphology,"pull-down by H3 peptide of Flag-tagged Chd5 (H3 peptide): are pulled down by H3 peptide; inhibition of proliferation in mefs (mefs; dox-induced, see Figure 3A): 54%; effect on Chd5 target gene expression in mefs ([1]; listed as Chd5): inhibits expression of the oncogenic PcG protein Bmi1; reduction of SK-N-AS proliferation (SK-N-AS cells [2]): about 17%; effect on SK-N-AS proliferation (SK-N-AS cells [2]): inhibited proliferation; also recorded: inhibits cellular proliferation; MAP2 expression (SK-N-AS cells [3]): increased expression; also recorded: increase in MAP2 expression; effect on tumor growth (SK-N-AS cells [4]): reduces tumorigenesis in vivo much more efficiently; association with chromatin (chromatin): associated with chromatin"
